According to ChEMBL document CHEMBL2176868, “7-Alkyl-3-benzylcoumarins: a versatile scaffold for the development of potent and selective cannabinoid receptor agonists and antagonists” (J Med Chem, 2012):

Legend:
Cannabinoid receptor 2 [1] = biological target: T1, Cannabinoid receptor 2 (Homo sapiens, UniProt P34972); test: Agonist activity at human CB2 receptor expressed in CHO cells assessed as inhibition of forskolin-stimulated cAMP accumulation using [3H]-cAMP at 1 uM after 5 mins by liquid scintillation counter relative to CP55940; assay type: functional, cell-based
Cannabinoid receptor 2 [2] = biological target: T1, Cannabinoid receptor 2; test: Displacement of [3H]CP55,940 from human CB2 receptor expressed in CHO cells after 2 hrs by liquid scintillation counter; assay type: cell-based
Cannabinoid receptor 1 [3] = biological target: T2, Cannabinoid receptor 1 (Homo sapiens, UniProt P21554); test: biochemical; assay type: cell-based, CHO
Cannabinoid receptor 1 [4] = biological target: T2, Cannabinoid receptor 1; settings: CHO, at 1 µM
Cannabinoid receptor 2 [5] = biological target: T1, Cannabinoid receptor 2; test: Agonist activity at human CB2 receptor expressed in CHO cells assessed as inhibition of forskolin-stimulated cAMP accumulation using [3H]-cAMP after 5 mins by liquid scintillation counter; assay type: functional, cell-based
Procedure, shortened: (§1)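 Intact CHO cells stably expressing the receptor (retrovirally transfected, kept in 0.2 mg/mL G418) were seeded 24 h ahead and preincubated 2 h at 37 °C in HBSS. Cells were lysed hot and cAMP was read by competition with [3H]cAMP for bovine adrenal binding protein, filtered and counted. EC50 came from full concentration-response curves, three independent experiments in duplicate.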

Cannabinoid receptor 2 [6] = biological target: T1, Cannabinoid receptor 2; test: Displacement of [3H]CP55,940 from human CB2 receptor expressed in CHO cells at 10 uM after 2 hrs by liquid scintillation counter; assay type: cell-based
Procedure, shortened: (§2)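 The screen used CHO cell membranes expressing the human receptor (50 μg protein), [3H]CP55,940 at 0.1 nM final and compound at 10 μM in 50 mM Tris, 3 mM MgCl2, 0.1% BSA, pH 7.4, with 2.5% DMSO final. Incubation was 2 h at room temperature. Nonspecific binding was taken with 10 μM unlabeled CP55,940. Filtration through PEI-soaked GF/C filters was followed by scintillation counting, and the value is % inhibition of binding.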

Cannabinoid receptor 1 [7] = biological target: T2, Cannabinoid receptor 1; test: Displacement of [3H]CP55,940 from human CB1 receptor expressed in CHO cells at 10 uM after 2 hrs by liquid scintillation counter; assay type: cell-based; procedure, shortened: as §2
CHO = test: Selectivity ratio of Ki for human CB1 receptor to Ki for human CB2 receptor expressed in CHO cells; assay type: cell-based
Cannabinoid receptor 1 [8] = biological target: T2, Cannabinoid receptor 1; test: Agonist activity at human CB1 receptor expressed in CHO cells assessed as inhibition of forskolin-stimulated cAMP accumulation using [3H]-cAMP after 5 mins by liquid scintillation counter; assay type: functional, cell-based; procedure, shortened: as §1

T2 sequence (P21554 whole entry): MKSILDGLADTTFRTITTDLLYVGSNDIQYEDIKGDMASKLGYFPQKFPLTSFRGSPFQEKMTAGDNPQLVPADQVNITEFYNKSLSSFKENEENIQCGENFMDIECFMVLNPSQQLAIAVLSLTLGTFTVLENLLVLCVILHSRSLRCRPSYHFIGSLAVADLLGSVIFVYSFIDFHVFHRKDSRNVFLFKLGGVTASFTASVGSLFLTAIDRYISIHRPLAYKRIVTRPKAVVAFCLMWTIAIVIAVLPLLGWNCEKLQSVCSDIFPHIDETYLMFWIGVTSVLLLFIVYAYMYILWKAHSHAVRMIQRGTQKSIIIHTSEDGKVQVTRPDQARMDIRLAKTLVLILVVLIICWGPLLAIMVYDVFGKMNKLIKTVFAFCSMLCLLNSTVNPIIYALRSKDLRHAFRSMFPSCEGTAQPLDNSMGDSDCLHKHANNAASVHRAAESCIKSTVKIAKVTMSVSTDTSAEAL
T1 sequence (P34972 whole entry): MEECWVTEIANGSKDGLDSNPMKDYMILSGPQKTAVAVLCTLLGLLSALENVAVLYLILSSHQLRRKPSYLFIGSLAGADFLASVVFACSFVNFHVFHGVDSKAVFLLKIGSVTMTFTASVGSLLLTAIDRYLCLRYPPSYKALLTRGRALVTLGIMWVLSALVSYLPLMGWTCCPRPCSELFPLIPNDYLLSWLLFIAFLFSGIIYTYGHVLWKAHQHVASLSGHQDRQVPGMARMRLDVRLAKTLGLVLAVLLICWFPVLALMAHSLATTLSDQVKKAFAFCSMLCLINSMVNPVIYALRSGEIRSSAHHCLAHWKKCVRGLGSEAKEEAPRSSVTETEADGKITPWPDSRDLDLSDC

SMILES	inhibition (Cannabinoid receptor 2 [1]) [%]	Ki (Cannabinoid receptor 2 [2]) [nM]	Ki (Cannabinoid receptor 1 [3]) [nM]	inhibition (Cannabinoid receptor 1 [4]) [%]	EC50 (Cannabinoid receptor 2 [5]) [nM]	inhibition (Cannabinoid receptor 2 [6]) [%]	inhibition (Cannabinoid receptor 1 [7]) [%]	Ratio Ki (CHO)	EC50 (Cannabinoid receptor 1 [8]) [nM]
CCCCCc1cc(O)c2cc(Cc3cccc(C)c3)c(=O)oc2c1	10	1760	2170	42	–	–	–	–	–
CCCCC1(c2cc(O)c3cc(Cc4ccccc4O)c(=O)oc3c2)CCCC1	106	68	1580	18	48	–	–	–	–
CCCCCc1cc(OC)c2cc(Cc3ccccc3C)c(=O)oc2c1	58	405	22	0	213	–	–	–	–
Cc1ccc(Cc2cc3c(O)cc(C)cc3oc2=O)cc1	–	> 10000	> 10000	–	–	23	30	–	–
COc1cccc(Cc2cc3c(OC)cc(CO[Si](c4ccccc4)(c4ccccc4)C(C)(C)C)cc3oc2=O)c1	–	> 10000	> 10000	–	–	4	12	–	–
CCCCC1(c2cc(OC)c3cc(Cc4ccccc4OC)c(=O)oc3c2)CCCCC1	–	≤ 10000	≤ 10000	–	–	45	42	–	–
CCCCCCCC(C)(C)c1cc(O)c2cc(Cc3ccccc3O)c(=O)oc2c1	52	292	1170	0	–	–	–	–	–
CCCCCc1cc(OC)c2cc(Cc3cccc(Cl)c3)c(=O)oc2c1	40	350	637	0	–	–	–	–	–
CCCCCc1cc(O)c2cc(Cc3cccc(Cl)c3)c(=O)oc2c1	0	2200	6390	70	–	–	–	–	–
Cc1ccc(C(C)C)c2cc(Cc3ccccc3O)c(=O)oc12	–	> 10000	> 10000	–	–	24	31	–	–
CCCCCc1cc(O)c2cc(Cc3ccccc3)c(=O)oc2c1	0	1680	1270	0	–	–	–	–	–
COc1cccc(Cc2cc3c(OC)cc(Br)cc3oc2=O)c1	0	2450	> 10000	0	–	–	38	–	–
CCCCCc1cc(OC)c2cc(Cc3cccc(C)c3)c(=O)oc2c1	50	392	713	0	–	–	–	–	–
CCCCCc1cc(O)c2cc(Cc3cccc(O)c3)c(=O)oc2c1	0	5150	16200	0	–	–	–	–	–
CCCCCCC(C)(C)c1cc(O)c2cc(Cc3ccccc3O)c(=O)oc2c1	76	210	244	0	54	–	–	–	–
CCCCCc1cc(O)c2cc(Cc3ccccc3C)c(=O)oc2c1	12	3570	1640	9	–	–	–	–	–

SMILES	inhibition (Cannabinoid receptor 2 [1]) [%]	Ki (Cannabinoid receptor 2 [2]) [nM]	Ki (Cannabinoid receptor 1 [3]) [nM]	inhibition (Cannabinoid receptor 1 [4]) [%]	EC50 (Cannabinoid receptor 2 [5]) [nM]	inhibition (Cannabinoid receptor 2 [6]) [%]	inhibition (Cannabinoid receptor 1 [7]) [%]	Ratio Ki (CHO)	EC50 (Cannabinoid receptor 1 [8]) [nM]
COc1cccc(Cc2cc3c(OC)cc(CO)cc3oc2=O)c1	–	> 10000	> 10000	–	–	16	8	–	–
CCCCCc1cc(OC)c2cc(Cc3ccccc3Cl)c(=O)oc2c1	47	185	33	6	–	–	–	–	–
CCCCCc1cc(OC)c2cc(Cc3ccccc3)c(=O)oc2c1	47	267	1920	58	–	–	–	7	–
CCCCCCC(C)(C)c1cc(O)c2cc(Cc3ccccc3)c(=O)oc2c1	32	465	2630	84	–	–	–	–	–
CCCCC1(c2cc(O)c3cc(Cc4ccccc4O)c(=O)oc3c2)CCCCC1	76	49	4890	0	179	–	–	100	–
COc1cccc(Cc2cc3c(OC)cc(CBr)cc3oc2=O)c1	0	13300	4740	23	–	–	–	–	–
COc1cccc(Cc2cc3c(OC)cccc3oc2=O)c1	–	> 10000	21100	0	–	27	–	–	–
CCCCCc1cc(O)c2cc(Cc3ccccc3Cl)c(=O)oc2c1	2	1940	19100	60	–	–	–	–	–
CCCCCCC(C)(C)c1cc(OC)c2cc(Cc3ccccc3)c(=O)oc2c1	0	4120	1430	27	–	–	–	–	–
CCCCCCC(C)(C)c1cc(OC)c2cc(Cc3ccccc3OC)c(=O)oc2c1	30	3010	1020	0	–	–	–	–	–
CCCCCc1cc(OC)c2cc(Cc3cccc(OC)c3)c(=O)oc2c1	93	143	45	58	92	–	–	–	430
CCCCCc1cc(O)c2cc(Cc3ccccc3O)c(=O)oc2c1	0	4800	9820	109	–	–	–	–	–
CCCCCCCC(C)(C)c1cc(OC)c2cc(Cc3ccccc3OC)c(=O)oc2c1	–	10000	10000	–	–	47	51	–	–
Cc1cc(O)c2cc(Cc3ccccc3C)c(=O)oc2c1	–	> 10000	> 10000	–	–	38	34	–	–
CCCCC1(c2cc(OC)c3cc(Cc4ccccc4OC)c(=O)oc3c2)CCCC1	3	1140	598	110	–	–	–	–	–
CCCCCc1cc(OC)c2cc(Cc3ccccc3OC)c(=O)oc2c1	106	49	32	93	14	–	–	–	56
